Reference: publication PMC4424388 (Mucosal Immunology, 2014)
Like-named read-outs stand apart in the source and are kept apart here.

Columns and labels:
[1] = test system: Bif. adolescentis Ni3,29c; test: Transmission electron microscopy of bacteria; assay type: cell-based, Bifidobacterium adolescentis; conditions: TEM, 200 μg/ml peptide, 2 mM DTT, 2 h 37 °C, pH 7.4
[2] = Retention of reduced status in buffer with DTT; assay type: physicochemical; conditions: 2 mM DTT in sodium phosphate buffer
[3] = test system: Bifidobacterium adolescentis Ni3,29c; test: Antimicrobial radial diffusion assay; assay type: cell-based; conditions: 1 μg peptide, 2 mM DTT, at least three experiments
Summary of the method: (§1)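 Log-phase bacteria washed and diluted to OD600 0.1. Gel: 10 mM sodium phosphate (pH 7.4 or 5.7), 0.3 mg/ml TSB powder, 1% low-EEO agarose, 0–2 mM DTT. Peptide (1 μg/μl stock in 0.01% acetic acid) pipetted into punched wells; overlay gel poured after 3 h. Inhibition-zone diameter read after up to 48 h; 2.5 mm (well/vehicle) means no activity. ≥3 experiments, mean with s.e.m.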

[4] = test system: Lactobacillus acidophilus PZ 1138; test: Antimicrobial radial diffusion assay; assay type: cell-based; conditions: 1 μg peptide, 2 mM DTT, at least three experiments
Summary of the method: as §1

[5] = test system: Bifidobacterium breve PZ 1343; test: Antimicrobial radial diffusion assay; assay type: cell-based; conditions: 1 μg peptide, 2 mM DTT, at least three experiments
Summary of the method: as §1

[6] = test system: Bifidobacterium longum DSM 20219T; test: Antimicrobial radial diffusion assay; assay type: cell-based; conditions: 1 μg peptide, 2 mM DTT, at least three experiments
Summary of the method: as §1

[7] = test system: Streptococcus salivarius ssp thermophilus DSM20617; test: Antimicrobial radial diffusion assay; assay type: cell-based; conditions: 1 μg peptide, 2 mM DTT, at least three experiments
Summary of the method: as §1

[8] = test system: Bif. adolescentis Ni3,29c; test: Turbidity broth assay; assay type: cell-based, Bifidobacterium adolescentis; conditions: higher peptide concentrations; causes apparent better growth in OD600
Summary of the method: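 Overnight Bif. adolescentis Ni3,29c was washed twice in 10 mM sodium phosphate with 1% TSB. About 5×10^5 CFU/ml were exposed to peptide at 1.25–128 μg/ml, with 2 mM DTT where indicated, for 2 h at 37 °C in an anaerobic jar. 6% TSB was then added and A600 read at 24 and 48 h; change plotted against concentration. CFU counted in parallel on Columbia blood agar. Triplicate experiments, mean with s.e.m.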

[9] = Chemical reduction by DTT; assay type: physicochemical; conditions: incubation extended to 3 h or DTT increased to 10 mM; data not shown
[10] = test system: human TRX (with rat TRX reductase, NADPH); test: In vitro reduction assay, thioredoxin system; assay type: biochemical; conditions: TRX increased to 6 μM or incubation prolonged to 60 min; data not shown
[11] = In vitro reduction assay, glutathione; assay type: physicochemical; conditions: 5 mM reduced glutathione, 100 mM sodium phosphate, 2 mM EDTA; RP-HPLC; Supplementary Figure 4
glutaredoxin = test: In vitro reduction assay, glutaredoxin; assay type: biochemical; conditions: 3 μM glutaredoxin with 5 mM reduced glutathione; RP-HPLC; Supplementary Figure 4
Summary of the method: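 Glutathione-based system: 5 mM reduced glutathione in 100 mM sodium phosphate with 2 mM EDTA, plus 3 μM active glutaredoxin or buffer only, incubated with oxidized peptide. Mixtures acidified with trifluoroacetic acid and analysed by RP-HPLC: C18 column, 15–45% acetonitrile (TFA-containing solvents) over 30 min at 25 °C and 0.8 ml/min.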

[12] = test system: (anaerobic) commensal gut bacteria; test: Antimicrobial radial diffusion assay, bacteria not given; assay type: cell-based; conditions: 1 μg peptide, 2 mM DTT
Summary of the method: as §1

[13] = test system: human TRX (with rat TRX reductase, NADPH); conditions: cited from earlier work

ΔredHD-6: synthetic reduced truncated HD-6 (TCHCRRSCYSTEYSYGTCTVMGINHRFCCL; Defensin-6 reduced; UniProt Q01524 71-100, looked up, fragment)
ultrastructural alterations of the bacterium [1]: disintegration of stainable intracellular structures
time for which the peptide retained its completely reduced status [2]: at least 2 h

Human α-defensin 6 [HD-6]
antibiotic activity, especially under reducing conditions [3]: inhibitory activity
antibiotic activity, especially under reducing conditions [4]: inhibitory activity
antibiotic activity, especially under reducing conditions [5]: inhibitory activity
antibiotic activity, especially under reducing conditions [6]: inhibitory activity
antibiotic activity, especially under reducing conditions [7]: inhibitory activity
aggregation in the turbidity assay [8]: light-scattering aggregations
extent of reduction of disulfide bridges by DTT [9]: remarkably enhanced HD-6 reduction, but the oxidized form of the peptide could still be detected
reduction by the TRX system [10]: not sufficient to completely reduce
reduction by glutathione [11]: did not lead to any reduction
reduction by glutaredoxin (glutaredoxin): did not lead to any reduction

human β-defensin 1 (DHYNCVSSGGQCLYSACPIFTKIQGTCYRGKAKCCK; Beta-defensin 1; UniProt P60022 33-68, looked up) [hBD-1, reference compound]
activity under reducing conditions against several bacteria [12]: increased activity
reduction by the TRX system [13]: can also reduce

B1: HD-5: synthetic oxidized human α-defensin 5 (peptide, UniProt Q01523 20-94, looked up)
Defensin alpha 5: ESLQERADEATTQKQSGEDNQDLAISFAGNGLSALRTSGSQARATCYCRTGRCATRESLSGVCEISGRLYRLCCR
modifications: Defensin-5
reduction by the TRX system [13]: can also reduce
